FGF22 binding: shifts melting point of recombinant human FGF22; recombinant FGF22 thermal shift, SYPRO orange fluorescence; percent of sucrose octasulfate shift, DMSO zero; Q9HCT0; AID 651658; activity (Tm shift, normalised), % at 9.99 µM; actives 1.5% (n = 340,000);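 active = mean Tm shift, scaled 0 neutral to 100 positive control, at about 1.3% or above, every replicate too, limit read from the data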
Target sequence (Q9HCT0 whole entry, looked up): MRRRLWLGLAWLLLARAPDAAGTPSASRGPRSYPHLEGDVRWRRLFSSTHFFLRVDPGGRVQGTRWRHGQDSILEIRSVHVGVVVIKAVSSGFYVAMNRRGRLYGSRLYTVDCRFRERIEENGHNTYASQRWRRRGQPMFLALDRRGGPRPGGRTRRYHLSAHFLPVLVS
Rtt109 Vps75: C. albicans Rtt109 histone acetyltransferase inhibition; Q5AAJ8; purified Rtt109/Vps75, ThioGlo CoA-SH fluorescence, 4 h; inhibition, % at 34.9 µM; actives 0.16% (n = 330,000); AID 540336;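 active = inhibition of at least 50% in every replicate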
Target sequence (Q5AAJ8 whole entry, looked up): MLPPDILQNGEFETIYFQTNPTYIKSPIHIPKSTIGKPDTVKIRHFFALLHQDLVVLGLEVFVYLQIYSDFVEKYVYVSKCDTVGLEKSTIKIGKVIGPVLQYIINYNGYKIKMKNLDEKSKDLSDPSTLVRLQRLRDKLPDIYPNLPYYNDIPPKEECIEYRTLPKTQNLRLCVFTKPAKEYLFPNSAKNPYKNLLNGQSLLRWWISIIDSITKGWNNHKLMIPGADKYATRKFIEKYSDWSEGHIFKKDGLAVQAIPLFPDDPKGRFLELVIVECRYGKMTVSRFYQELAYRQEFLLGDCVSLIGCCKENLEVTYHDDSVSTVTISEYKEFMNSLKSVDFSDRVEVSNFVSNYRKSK
Efflux pump inh: inhibitors of Candida antifungal efflux pumps expressed in yeast. S. cerevisiae Candida pump triplex, Nile Red efflux. inhibition, % at 10 µM. actives 0.44% (n = 330,000). AID 485275;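 active = plate passing quality check with inhibition over a set limit, or well fluorescence over plate mean plus 4 SD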;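 note: Nile Red retained in pooled yeast measured as flow cytometry median fluorescence; higher means more Nile Red kept so more efflux inhibition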
ASAP1 GAP inh: inhibitors of human ASAP1 ArfGAP activity. Q9ULH1. ASAP1-stimulated ARF1 GTP hydrolysis, GDP FP detection. inhibition, % at 16.5 µM. actives 0.19% (n = 360,000). AID 624377; in the data active = inhibition above about 25%
ARFGAP1 inh: rat ARFGAP1 inhibition | Arfgap1-stimulated ARF1 GTP hydrolysis, GDP FP detection | inhibition, % at 16.5 µM | actives 0.26% (n = 360,000) | AID 651572;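 active = inhibition above a per-plate limit, mean inhibition of low control wells plus 3 SD, cut at about 25% in these data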
Target sequence (Q62848 1-136 limits assumed): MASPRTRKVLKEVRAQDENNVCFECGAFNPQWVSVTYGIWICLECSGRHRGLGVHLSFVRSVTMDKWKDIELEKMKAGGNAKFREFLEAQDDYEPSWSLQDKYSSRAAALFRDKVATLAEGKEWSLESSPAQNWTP
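Assay system: Rat Arfgap1 GAP domain (His6, aa 1-136), purified enzyme | Buffer or medium: HEPES 25 mM pH 7.5, NaCl 150 mM, MgCl2, DTT | Schedule: GTP hydrolysis reaction 2 h at 25 °C | Signal: FP of antibody-bound GDP Alexa 633 tracer, ex 620/em 688 nm | Measure: Percent inhibition of Arfgap1-stimulated GTP hydrolysis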
Of the large screens only hits and unclear results are named; the others gave an inactive call. In the library only some 1.9% were active in any assay of this set; here they are far more common.

O=C1CN(C(=O)/C=C/c2ccc(Cl)cc2)c2ccccc2N1	Rtt109 Vps75 56.1
O=C1NC(=S)CN1c1ccccc1	Rtt109 Vps75 141
O=C(CCl)Nc1cccc(Oc2ccccc2)c1	FGF22 binding 42.9
CNc1ncnc2c1ncn2[C@H]1CN(Cc2ccc(-c3ccccc3)cc2)C[C@@H](CO)O1	none (no result: Rtt109 Vps75, Efflux pump inh)
Cc1nc2cc(NC(=O)C3COc4ccccc4O3)ccc2s1 (configuration not stated)	FGF22 binding 43.5
Cc1cc(=O)n(C)c(=O)n1CCCCOc1cccc([N+](=O)[O-])c1	FGF22 binding 43.6
COc1ccc(CC(=O)OCC(=O)Nc2cc(S(=O)(=O)N3CCOCC3)ccc2N2CCCC2)cc1	FGF22 binding 43
O=C(Nc1ccc(NC(=O)c2cccs2)cn1)c1ccccc1	FGF22 binding 43
CCCCCCCCCCCCCCCC[n+]1ccc(C(N)=O)cc1	none (no result: FGF22 binding)
O=C(NNC(=O)c1cccs1)c1ccc(F)cc1	FGF22 binding 43
C=CCNC(=O)c1ccccc1NC(=O)COc1ccc(OC)cc1	FGF22 binding 44
CCc1ccc(-c2csc(NC(=O)C3CC(=O)N(c4ccc5c(c4)OCCO5)C3)n2)cc1 (configuration not stated)	none
CC(C)(C)C1CCC(=NNC(=O)CN(c2ccccc2)S(C)(=O)=O)CC1 (configuration not stated)	none
O=C(c1cc(-c2ccccc2)nc2ccccc12)N1N=C(C(F)F)CC1(O)C(F)F (configuration not stated)	none
CN(CC(=O)Nc1ccc(F)cc1)C(=O)COc1ccccc1Cc1ccccc1	Rtt109 Vps75 51
COC(=O)C1[C@H]2C(=O)N(Cc3cccs3)C[C@]23C=C[C@H]1O3 (some centres not stated)	none (no result: FGF22 binding)
Cc1c(Cl)c([N+](=O)[O-])nn1CC(=O)NCc1ccco1	none (no result: FGF22 binding)
COC(=O)Nc1ccc(S(=O)(=O)Nc2ccc(C(=O)O)cc2)cc1	FGF22 binding 43
Cc1c(-n2c(SCC(=O)NC(C)C(C)C)nc3ccccc3c2=O)c(=O)n(-c2ccccc2)n1C (configuration not stated)	FGF22 binding 43
CN1CCN(CCCN(Cc2ccco2)C(=S)Nc2ccc(Cl)cc2)CC1	FGF22 binding 42.9
COC(=O)[C@@H]1CCCN1C(=O)CCc1nnc(C2CCCCC2)o1	none
COc1ccc(C(=O)CSc2n[nH]c(=O)[nH]c2=O)cc1	FGF22 binding 43
NS(=O)(=O)c1ccc(CCNC(=O)CN2CCN(c3ccccc3O)CC2)cc1	FGF22 binding 44
CCOC(=O)c1c(C)[nH]c(C(=O)COC(=O)COc2ccc(OC)cc2)c1C	FGF22 binding 44.3
Cn1cccc1Cc1nnc(SCC(=O)N2CCCC2)n1CCc1ccccc1	FGF22 binding 43.1
Cc1ccccc1CNC(=O)C1CCCN(c2cnccn2)C1 (configuration not stated)	none
CCN(CC)S(=O)(=O)c1cc(NC(=O)CO/N=C(\N)c2ccccc2Cl)ccc1C	none
Cc1ccc(NC(=O)c2ccc(-n3cccn3)c([N+](=O)[O-])c2)cc1	none (no result: FGF22 binding)
CN(C(=O)c1cccc(NC(=O)Cc2ccc(NC(=O)C3CCCN(C(=O)C4CC4)C3)cc2)c1)C1CCCC1 (configuration not stated)	FGF22 binding 43.4 (no result: Efflux pump inh)
Cc1ccc(C(NC(=O)N2CCN(C)CC2)C(Cl)Cl)cc1F (configuration not stated)	FGF22 binding 44
C[C@H](CO)N1C[C@H](C)[C@H](CN(C)Cc2ccc3c(c2)OCO3)Oc2ccc(NC(=O)Nc3ccc(C(F)(F)F)cc3)cc2CC1=O	none (no result: Rtt109 Vps75, Efflux pump inh, ASAP1 GAP inh, ARFGAP1 inh)
CCOC(=O)C1=C(C)N[C@@]2(O)c3ccccc3C(=O)[C@@]12O	none (no result: FGF22 binding)
O=C(CSC(=S)N1CCCC1)c1cc(Br)cc(Br)c1O	FGF22 binding 45.6 (no result: Rtt109 Vps75)
Cc1ccc(NC(=S)Nc2ccc(F)cc2)c(C)c1	FGF22 binding 43.9 (no result: Rtt109 Vps75)
O=C(OCc1ccc(Br)cc1)c1ccncc1	Rtt109 Vps75 57.5
COc1ccc(OC)c2[nH]c(=O)c(CCNC(=O)c3cccs3)cc12	FGF22 binding 44
O=C(Cn1nc(C(=O)O)c2ccccc2c1=O)Nc1nc(-c2ccccc2)cs1	none
O=C1CN(C(=O)/C=C/c2cccc(Cl)c2)c2ccccc2N1	none
C[C@H](CO)N1C[C@H](C)[C@@H](CN(C)S(=O)(=O)c2cn(C)cn2)Oc2c(NC(=O)c3ccncc3)cccc2C1=O	none (no result: Rtt109 Vps75, Efflux pump inh, ASAP1 GAP inh, ARFGAP1 inh)
COc1ccc([C@H]2/C=C\CN(C(=O)c3ccc(C)cc3)[C@@H](C)C(=O)N2Cc2ccc(F)cc2)cc1	none
COC(=O)[C@]12C[C@H](CC(=O)N3CCC(c4ccccc4)CC3)C(=O)N(Cc3ccccc3)C1=C[C@H](C(C)C)O[C@@H]2C1CC1	none (no result: Rtt109 Vps75, Efflux pump inh)
CSc1nsc(SCC(=O)Nc2ccc(Cl)c(C(=O)O)c2)n1	none
NC(=O)COc1ncnc2scc(-c3ccc(F)cc3)c12	none
COC(=O)/C=C/c1ccc(-n2cncn2)cc1	none (no result: FGF22 binding, Rtt109 Vps75)
CCOC(=O)CSc1cc(C)nc2ccc(OC)cc12	FGF22 binding 43
Cc1c(/C=N\NC(=O)c2ccc(F)cc2)cnn1C	none (no result: FGF22 binding)
CCOC(=O)Sc1nc2ncncc2[nH]1	FGF22 binding 43 (no result: Efflux pump inh)
C=CCn1c(SCc2ccc(Cl)cc2)nc2cc(C(=O)N3CCC(C(N)=O)CC3)ccc2c1=O	FGF22 binding 20.8
COc1ccc(N2C(=O)c3n[nH]c(C)c3C2c2ccc(F)cc2)cc1 (configuration not stated)	none (no result: Rtt109 Vps75, Efflux pump inh)
CCCC(=O)Nc1ccc(C(=O)NNC(=S)NC(=O)c2cccs2)cc1	Rtt109 Vps75 60 (no result: FGF22 binding)
CCOC(=O)C1=C(C)NC(=S)NC1c1ccsc1 (configuration not stated)	FGF22 binding 43.1
C=CCOc1cccc(CNCCCN2CCOCC2)c1	FGF22 binding 43.5
CCN(CCn1cccn1)C(=O)CC1C(=O)NCCN1Cc1cc(OC)cc(OC)c1 (configuration not stated)	FGF22 binding 44.2
CC(=O)Nc1cccc(/C(C)=N/Nc2nc3ccccc3s2)c1	FGF22 binding 43.1
CC(=O)N1CCc2cc(S(=O)(=O)NCc3ccc(C)cc3)ccc21	none
COc1cc(/C=C2\SC(=S)N(NS(=O)(=O)c3ccccc3)C2=O)cc(OC)c1OC	none (no result: FGF22 binding)
O=Nc1c(-c2ccccc2)cc2ccccn12	FGF22 binding 43
Cc1cc(NC(=O)CSc2ccc3nnc(-c4ccccn4)n3n2)no1	none
COc1cc(/C=C(\C#N)C(=O)NCCc2ccccc2)cc(OC)c1O	none
CCCn1c(C)cc(C(=O)COc2ccc(-c3nnco3)cc2)c1C	FGF22 binding 43
CCN1CCN(c2cc(C)c3cc(NC(=O)Cc4ccccc4OC)ccc3n2)CC1	none (no result: FGF22 binding)
O=C(CCN1CCc2ccccc2CC1)c1ccc2c(c1)OCCO2	Rtt109 Vps75 177 (no result: FGF22 binding)
FC(F)(F)c1ccccc1NC(=S)N1CCN(c2ccccn2)CC1	none
Cc1nc(-c2cccc(NC(=O)Cc3ccccc3)c2)cs1	FGF22 binding 43
O=C1N(c2ccccc2)CCN1c1ccccc1	none
